# Paper PMC9734322 (Inflammation Research, 2022)
# Columns and labels:
# [1] = tested on: platelet-rich plasma (PRP); settings: 1 µM, ADP 15 µM
# [2] = tested on: carrageenan-induced peritonitis; assay: Carrageenan-induced peritonitis, total and differential leukocyte count; format: in vivo, mice; settings: for % Mononuclear cells / % Neutrophils: mean ± SD
# Outline: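 Mice were pretreated i.p. (100 µL) with test compound or dexamethasone 10 mg/kg, then given carrageenan 10 mg/kg i.p. 1 h later; PBS pH 7.4 served as negative control. Peritoneal fluid was collected 3 h after first administration. Total leukocytes were counted in a Neubauer chamber. Slides were methanol-fixed 5 min and Giemsa-stained 15–20 min; 100 cells were counted per slide. Three experiments on different days; mean ± SD; ANOVA/Tukey.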
# P2X7R = settings: ATP concentration required for activation; cited from earlier work
# ATP-induced paw edema = ATP-induced paw edema assay; format: in vivo, mice (Swiss Webster); settings: 10 mM ATP subplantar, phlogistic agent
# Outline: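 Male Swiss Webster mice (~30 g) were given test compound at 100, 500 or 1000 ng/kg i.p. 1 h before ATP (10 mM/paw subplantar, 20 µL), with 0.9% NaCl in the contralateral paw. Diclofenac 10 mg/kg i.p. was the positive control and saline the negative control. Paw volume was read by plethysmometer 60 min after ATP. Three experiments on different days; mean ± SD; one-way ANOVA/Tukey.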
# [3] = tested on: initiation or propagation pathway of the coagulation cascade (plasma); assay: Activated partial thromboplastin time; format: biochemical, human; settings: control 41.3 ± 0.7 s
# [4] = tested on: calcium-dependent coagulation cascade factors (plasma); assay: Plasma recalcification time test; format: biochemical, human; settings: control 196.9 ± 9 s
# Outline: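 Pooled citrated plasma from healthy donors (100 µL) was incubated with saline or test compound for 10 min at 37 °C. CaCl₂ was added (12.5 mM final) and clotting time recorded in a coagulometer. Mean ± SEM.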
# [5] = tested on: extrinsic pathway and common pathways of the coagulation cascade (plasma); assay: Prothrombin time test; format: biochemical, human; settings: control 15 ± 2 s
# [6] = substance alone, 10 mg/kg as printed, differential count of 100 cells
# [7] = pretreatment, then carrageenan 10 mg/kg 1 h later
Compound,"% Mononuclear cells [2, 6]","% Neutrophils [2, 6]",clotting time in the aPTT test ([3]; 1 µM),clotting time in the aPTT test ([3]; 10 µM),plasma recalcification clotting time ([4]; 1 µM),plasma recalcification clotting time ([4]; 10 µM),prothrombin time ([5]; 1 µM),prothrombin time ([5]; 10 µM),also measured
COC(=O)[C@H](c1ccccc1Cl)N1CCc2sccc2C1 [clopidogrel],–,–,–,–,–,–,–,–,ADP-induced platelet aggregation [1]: inhibited ADP-induced platelet aggregation
carrageenan,28 ± 8%,67 ± 10%,–,–,–,–,–,–,–
C[C@@H]1C[C@H]2[C@@H]3CCC4=CC(=O)C=C[C@]4(C)[C@@]3(F)[C@@H](O)C[C@]2(C)[C@@]1(O)C(=O)CO [dexamethasone],90 ± 6ª %,9 ± 7ª %,–,–,–,–,–,–,"carrageenan-induced increase in white blood cells ([2]; dexamethasone 10 mg/kg i.p. pretreatment): reversed; % Mononuclear cells [2, 7]: 72 ± 9ª %; % Neutrophils [2, 7]: 27 ± 9ª^,g %"
Nc1ncnc2c1ncn2[C@@H]1O[C@H](COP(=O)(O)OP(=O)(O)OP(=O)(O)O)[C@@H](O)[C@H]1O [ATP],–,–,–,–,–,–,–,–,EC50 (P2X7R): ≥ 100 µM; increase in paw edema compared to the saline group (ATP-induced paw edema): 30%
O=C1CN=C(c2cccc(Br)c2)c2oc3ccccc3c2N1 [5-BDBD],–,–,41.9 ± 0.6 s,42.5 ± 0.8 s,204.6 ± 9 s,195 ± 7 s,15.4 ± 0.7 s,15.7 ± 0.5 s,–
COc1cc(S(=O)(=O)O)cc2cc(S(=O)(=O)O)c(NC(=O)c3ccc(C)c(NC(=O)c4cccc(NC(=O)Nc5cccc(C(=O)Nc6cc(C(=O)Nc7cc8c(OC)cc(S(=O)(=O)O)cc8cc7S(=O)(=O)O)ccc6C)c5)c4)c3)cc12 [NF770],–,–,40.9 ± 1 s,42.2 ± 1 s,200.4 ± 12 s,198 ± 8 s,15.5 ± 1 s,15.7 ± 1 s,–
